From ChEMBL document CHEMBL2424586, “Polyoxygenated cinnamoylcoumarins as conformationally constrained analogs of cytotoxic diarylpentanoids: synthesis and biological activity” (Eur J Med Chem, 2013)

Legend:
[1] = Antioxidant activity assessed as ferric ion reducing ability after 20 mins by FRAP assay; type: functional
How it was run: (§1)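 FRAP reagent: acetate buffer (300 mM, pH 3.6), TPTZ (10 mM in 40 mM HCl) and FeCl3 (20 mM) at 10:1:1, diluted to 1/3 with methanol and pre-warmed to 37 °C. Diluted compound added, 20 min at 37 °C, A593. Values read from FeSO4·7H2O calibration curve; quercetin as reference.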

MCF7 = assay: Cytotoxicity against human MCF7 cells after 72 hrs by MTT assay; type: functional, cell-based; settings: MCF7, 72 h
How it was run: (§2)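 MCF-7 grown as monolayer, K562 and MOLT-4 in suspension; seeded at 30,000, 40,000 and 40,000 cells/ml respectively and incubated overnight at 37 °C. Compounds dissolved in DMSO, diluted in medium, final DMSO ≤0.5%; cisplatin as reference.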

MOLT-4 = assay: Cytotoxicity against human MOLT4 cells after 72 hrs by MTT assay; type: functional, cell-based; settings: MOLT-4, 72 h; how it was run: as §2
[2] = system: Radical scavenging activity; assay: Antioxidant activity assessed as DPPH free radical scavenging activity after 30 mins; type: functional
K562 = assay: Cytotoxicity against human K562 cells after 72 hrs by MTT assay; type: functional, cell-based; settings: K562, 72 h; how it was run: as §2
Rattus norvegicus = organism: Rattus norvegicus; assay: Reduction of total thiol content in Wistar rat liver mitochondria after 1 hr by DTNB method; type: functional
How it was run: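 Wistar rat liver mitochondria isolated by differential centrifugation (1500 × g, then 10,000 × g, 10 min, 4 °C) and suspended in Tris-HCl 0.05 M/sucrose 0.25 M/KCl/MgCl2/Na2HPO4, pH 7.4. Protein by Bradford. Mitochondria (1 mg/mL) exposed 1 h to compound, then total thiols measured by DTNB at 412 nm against a GSH standard curve; mean ± SD, n = 3.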

[3] = Antioxidant activity assessed as ferric ion reducing ability after 20 mins by FRAP assay relative to quercetin; type: functional; how it was run: as §1

SMILES	Activity [1] [mM]	IC50 (MCF7) [µM]	IC50 (MOLT-4) [µM]	IC50 [2] [µM]	IC50 (K562) [µM]	Activity (Rattus norvegicus)	fold change (FC) [3]
COc1cccc(COc2ccc3cc(C(=O)/C=C/c4ccccc4)c(=O)oc3c2)c1	10.4	33.7	> 100	890	> 100		
O=C(/C=C/c1ccc2c(c1)OCO2)c1cc2cc(OCc3ccccc3)ccc2oc1=O	12.6	> 50	> 50	570	> 50		
COc1cc(/C=C/C(=O)c2cc3ccc(O)cc3oc2=O)cc(OC)c1OC	8.7	8.8	3.8	190	7.3	Dose-dependent effect	
O=C(/C=C/c1ccc2c(c1)OCO2)c1cc2ccc(O)cc2oc1=O	13.7	38.9	26.2	540	31.7		
COC(=O)c1ccc(/C=C/C(=O)c2cc3cc(O)ccc3oc2=O)cc1		1.3	7.1		15.8		
COc1cccc(COc2ccc3cc(C(=O)/C=C/c4cccc(OC)c4OC)c(=O)oc3c2)c1	7.6	35.1	22.8	720	45.5		
COc1cccc(/C=C/C(=O)c2cc3cc(O)ccc3oc2=O)c1OC	25.7	8.8	6.7	160	17.3		0.3
O=c1c(O)c(-c2ccc(O)c(O)c2)oc2cc(O)cc(O)c12 [QUERCETIN]	87.1			8.12			
COc1cc(/C=C/C(=O)c2cc3cc(O)ccc3oc2=O)cc(OC)c1OC	9.6	10.9	3.9	180	8.8		
COc1cccc(COc2ccc3cc(C(=O)/C=C/c4ccc5c(c4)OCO5)c(=O)oc3c2)c1	7.5	> 100	> 100	460	22.8		
COc1ccc(/C=C/C(=O)c2cc3ccc(OCc4cccc(OC)c4)cc3oc2=O)cc1	14.3	> 100	> 100	930	> 100		
COc1cccc(COc2ccc3cc(C(=O)/C=C/c4ccc(C)cc4)c(=O)oc3c2)c1	6.6	> 50	> 50	2630	> 50		
O=C(/C=C/c1ccc2c(c1)OCO2)c1cc2cc(O)ccc2oc1=O	15.3	9.7	2	480	14.6		
COc1cccc(COc2ccc3cc(C(=O)/C=C/c4ccc(Cl)cc4Cl)c(=O)oc3c2)c1	7.1			480			
COc1cccc(/C=C/C(=O)c2cc3ccc(O)cc3oc2=O)c1OC	25.2	16.6	7	150	14.6	Dose-dependent effect	0.3
COc1cccc(COc2ccc3cc(C(=O)/C=C/c4c(Cl)cccc4Cl)c(=O)oc3c2)c1	5.3	10.1	12.5	940	15.6		
COc1cccc(COc2ccc3cc(C(=O)/C=C/c4cc(OC)ccc4OC)c(=O)oc3c2)c1	9.5	> 100	13.8	750	35.1		
COc1cc(/C=C/C(=O)c2cc3cc(OCc4ccccc4)ccc3oc2=O)cc(OC)c1OC	8.1	26.5	10.3	1150	66.4		
COC(=O)c1ccc(/C=C/C(=O)c2cc3ccc(O)cc3oc2=O)cc1		5.5	3.7		4.4		
COc1cccc(/C=C/C(=O)c2cc3cc(OCc4ccccc4)ccc3oc2=O)c1OC	4.4	21.3	23.6	1270	48.9		
